Test results: ChEMBL document CHEMBL1157406, “Cytotoxic metabolites from the fungal endophyte Alternaria sp. and their subsequent detection in its host plant Polygonum senegalense” (J Nat Prod, 2008)

Columns and labels:
Angiopoietin-1 receptor = Angiopoietin-1 receptor (Homo sapiens, UniProt Q02763); test: Inhibition of recombinant TIE2
Summary of the method: (§1)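 Purified recombinant kinase, 50 µL reaction. 1 µM [γ-33P]-ATP with substrate; compound added in 10% DMSO. Tested over several concentrations; IC50 in g/mL.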

Aurora kinase A = target: T1, Aurora kinase A (Homo sapiens, UniProt O14965); test: Inhibition of recombinant Aurora A; summary of the method: as §1
T1 sequence (O14965 whole entry): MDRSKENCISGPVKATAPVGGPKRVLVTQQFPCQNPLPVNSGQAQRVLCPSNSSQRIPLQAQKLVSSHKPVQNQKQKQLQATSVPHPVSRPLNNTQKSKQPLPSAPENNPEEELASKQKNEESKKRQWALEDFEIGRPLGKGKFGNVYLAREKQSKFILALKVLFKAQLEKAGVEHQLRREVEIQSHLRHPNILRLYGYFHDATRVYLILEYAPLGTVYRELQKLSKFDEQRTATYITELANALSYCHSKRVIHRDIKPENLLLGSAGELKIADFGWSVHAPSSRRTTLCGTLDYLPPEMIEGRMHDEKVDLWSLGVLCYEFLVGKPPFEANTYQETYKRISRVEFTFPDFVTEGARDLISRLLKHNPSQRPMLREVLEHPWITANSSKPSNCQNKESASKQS

[1] = target: Casein kinase II subunit alpha (Homo sapiens, UniProt P68400); test: Inhibition of recombinant CK2alpha1; summary of the method: as §1
Sequence of Casein kinase II subunit alpha (P68400 whole entry): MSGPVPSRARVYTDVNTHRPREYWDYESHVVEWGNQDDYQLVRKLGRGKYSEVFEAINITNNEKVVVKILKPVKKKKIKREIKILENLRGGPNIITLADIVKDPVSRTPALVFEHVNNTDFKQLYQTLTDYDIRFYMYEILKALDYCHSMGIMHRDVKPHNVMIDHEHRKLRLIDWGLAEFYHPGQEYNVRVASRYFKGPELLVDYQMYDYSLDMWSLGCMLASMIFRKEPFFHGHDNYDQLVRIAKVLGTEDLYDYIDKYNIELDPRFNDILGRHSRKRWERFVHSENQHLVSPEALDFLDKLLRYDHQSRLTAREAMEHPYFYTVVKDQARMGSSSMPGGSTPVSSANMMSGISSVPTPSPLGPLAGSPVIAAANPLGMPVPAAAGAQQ

[2] = target: Insulin-like growth factor 1 receptor (Homo sapiens, UniProt P08069); test: Inhibition of recombinant IGF1R; summary of the method: as §1
[3] = target: Serine/threonine-protein kinase B-raf (Homo sapiens, UniProt P15056, V600E); test: Inhibition of recombinant B-RAF-V600E mutant; summary of the method: as §1
Sequence of Serine/threonine-protein kinase B-raf (P15056 2-766 V600E limits assumed): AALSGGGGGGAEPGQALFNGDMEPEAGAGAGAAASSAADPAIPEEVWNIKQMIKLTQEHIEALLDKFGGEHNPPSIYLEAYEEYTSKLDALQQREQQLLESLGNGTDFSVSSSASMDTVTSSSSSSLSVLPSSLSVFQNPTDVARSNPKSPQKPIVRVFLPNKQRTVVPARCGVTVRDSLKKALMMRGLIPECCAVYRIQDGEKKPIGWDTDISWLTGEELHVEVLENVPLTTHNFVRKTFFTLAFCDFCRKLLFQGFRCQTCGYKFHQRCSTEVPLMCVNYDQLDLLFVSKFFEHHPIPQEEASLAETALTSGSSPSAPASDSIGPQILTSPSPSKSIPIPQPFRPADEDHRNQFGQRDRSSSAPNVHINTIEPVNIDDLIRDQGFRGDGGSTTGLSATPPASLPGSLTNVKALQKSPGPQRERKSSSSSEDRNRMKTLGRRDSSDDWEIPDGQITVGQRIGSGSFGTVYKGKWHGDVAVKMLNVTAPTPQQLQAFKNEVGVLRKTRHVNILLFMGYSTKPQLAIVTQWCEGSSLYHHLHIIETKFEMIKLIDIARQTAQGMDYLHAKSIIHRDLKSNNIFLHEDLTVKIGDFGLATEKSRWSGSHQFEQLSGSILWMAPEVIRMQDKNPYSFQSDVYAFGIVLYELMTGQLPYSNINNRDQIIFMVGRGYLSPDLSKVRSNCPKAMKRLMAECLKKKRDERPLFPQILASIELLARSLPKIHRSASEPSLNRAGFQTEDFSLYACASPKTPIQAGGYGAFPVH

[4] = target: Vascular endothelial growth factor receptor 2 (Homo sapiens, UniProt P35968); test: Inhibition of recombinant VEGFR2; summary of the method: as §1
Ephrin type-B receptor 4 = target: T2, Ephrin type-B receptor 4 (Homo sapiens, UniProt P54760); test: Inhibition of recombinant EPHB4; summary of the method: as §1
T2 sequence (P54760 whole entry): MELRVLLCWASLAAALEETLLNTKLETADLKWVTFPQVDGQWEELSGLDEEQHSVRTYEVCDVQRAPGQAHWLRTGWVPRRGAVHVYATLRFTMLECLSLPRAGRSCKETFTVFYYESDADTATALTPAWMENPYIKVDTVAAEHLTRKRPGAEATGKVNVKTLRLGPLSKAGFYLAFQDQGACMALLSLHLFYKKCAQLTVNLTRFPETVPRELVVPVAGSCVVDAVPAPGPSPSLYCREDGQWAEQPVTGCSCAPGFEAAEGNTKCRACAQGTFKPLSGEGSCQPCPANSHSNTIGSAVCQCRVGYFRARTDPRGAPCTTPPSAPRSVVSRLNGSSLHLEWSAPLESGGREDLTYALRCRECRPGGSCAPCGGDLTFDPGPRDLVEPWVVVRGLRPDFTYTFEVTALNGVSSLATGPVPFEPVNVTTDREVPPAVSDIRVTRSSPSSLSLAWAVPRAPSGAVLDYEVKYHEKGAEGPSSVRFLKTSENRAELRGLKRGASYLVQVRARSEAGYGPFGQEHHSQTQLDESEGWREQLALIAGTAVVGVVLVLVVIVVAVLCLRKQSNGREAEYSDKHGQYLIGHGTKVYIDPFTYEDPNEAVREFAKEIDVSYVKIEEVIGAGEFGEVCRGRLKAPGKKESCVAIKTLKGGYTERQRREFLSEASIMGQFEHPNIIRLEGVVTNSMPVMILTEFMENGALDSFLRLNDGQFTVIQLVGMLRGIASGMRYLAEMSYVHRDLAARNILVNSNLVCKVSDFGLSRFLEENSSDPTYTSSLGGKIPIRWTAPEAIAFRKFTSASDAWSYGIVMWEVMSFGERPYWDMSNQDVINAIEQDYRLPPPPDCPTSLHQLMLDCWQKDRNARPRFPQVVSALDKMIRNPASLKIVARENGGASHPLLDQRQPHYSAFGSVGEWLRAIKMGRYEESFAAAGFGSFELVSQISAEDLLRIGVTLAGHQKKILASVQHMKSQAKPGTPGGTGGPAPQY

[5] = target: RAC-alpha serine/threonine-protein kinase (Homo sapiens, UniProt P31749); test: Inhibition of recombinant AKT1; summary of the method: as §1
Sequence of RAC-alpha serine/threonine-protein kinase (P31749 whole entry): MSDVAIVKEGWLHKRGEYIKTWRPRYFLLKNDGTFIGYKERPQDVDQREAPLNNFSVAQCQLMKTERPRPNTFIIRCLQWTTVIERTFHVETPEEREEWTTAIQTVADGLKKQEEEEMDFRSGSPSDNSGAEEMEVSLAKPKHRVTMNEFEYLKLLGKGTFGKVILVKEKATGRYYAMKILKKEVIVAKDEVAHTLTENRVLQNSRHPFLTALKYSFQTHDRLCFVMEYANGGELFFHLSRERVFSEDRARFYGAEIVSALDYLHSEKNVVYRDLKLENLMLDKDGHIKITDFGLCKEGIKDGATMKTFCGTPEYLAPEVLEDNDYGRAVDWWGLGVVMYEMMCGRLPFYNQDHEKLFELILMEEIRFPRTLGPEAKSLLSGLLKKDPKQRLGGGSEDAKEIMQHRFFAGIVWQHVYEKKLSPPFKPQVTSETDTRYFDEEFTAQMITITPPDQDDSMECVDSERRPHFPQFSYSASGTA

[6] = target: Vascular endothelial growth factor receptor 3 (Homo sapiens, UniProt P35916); test: Inhibition of recombinant VEGFR3; summary of the method: as §1
Sequence of Vascular endothelial growth factor receptor 3 (P35916 whole entry): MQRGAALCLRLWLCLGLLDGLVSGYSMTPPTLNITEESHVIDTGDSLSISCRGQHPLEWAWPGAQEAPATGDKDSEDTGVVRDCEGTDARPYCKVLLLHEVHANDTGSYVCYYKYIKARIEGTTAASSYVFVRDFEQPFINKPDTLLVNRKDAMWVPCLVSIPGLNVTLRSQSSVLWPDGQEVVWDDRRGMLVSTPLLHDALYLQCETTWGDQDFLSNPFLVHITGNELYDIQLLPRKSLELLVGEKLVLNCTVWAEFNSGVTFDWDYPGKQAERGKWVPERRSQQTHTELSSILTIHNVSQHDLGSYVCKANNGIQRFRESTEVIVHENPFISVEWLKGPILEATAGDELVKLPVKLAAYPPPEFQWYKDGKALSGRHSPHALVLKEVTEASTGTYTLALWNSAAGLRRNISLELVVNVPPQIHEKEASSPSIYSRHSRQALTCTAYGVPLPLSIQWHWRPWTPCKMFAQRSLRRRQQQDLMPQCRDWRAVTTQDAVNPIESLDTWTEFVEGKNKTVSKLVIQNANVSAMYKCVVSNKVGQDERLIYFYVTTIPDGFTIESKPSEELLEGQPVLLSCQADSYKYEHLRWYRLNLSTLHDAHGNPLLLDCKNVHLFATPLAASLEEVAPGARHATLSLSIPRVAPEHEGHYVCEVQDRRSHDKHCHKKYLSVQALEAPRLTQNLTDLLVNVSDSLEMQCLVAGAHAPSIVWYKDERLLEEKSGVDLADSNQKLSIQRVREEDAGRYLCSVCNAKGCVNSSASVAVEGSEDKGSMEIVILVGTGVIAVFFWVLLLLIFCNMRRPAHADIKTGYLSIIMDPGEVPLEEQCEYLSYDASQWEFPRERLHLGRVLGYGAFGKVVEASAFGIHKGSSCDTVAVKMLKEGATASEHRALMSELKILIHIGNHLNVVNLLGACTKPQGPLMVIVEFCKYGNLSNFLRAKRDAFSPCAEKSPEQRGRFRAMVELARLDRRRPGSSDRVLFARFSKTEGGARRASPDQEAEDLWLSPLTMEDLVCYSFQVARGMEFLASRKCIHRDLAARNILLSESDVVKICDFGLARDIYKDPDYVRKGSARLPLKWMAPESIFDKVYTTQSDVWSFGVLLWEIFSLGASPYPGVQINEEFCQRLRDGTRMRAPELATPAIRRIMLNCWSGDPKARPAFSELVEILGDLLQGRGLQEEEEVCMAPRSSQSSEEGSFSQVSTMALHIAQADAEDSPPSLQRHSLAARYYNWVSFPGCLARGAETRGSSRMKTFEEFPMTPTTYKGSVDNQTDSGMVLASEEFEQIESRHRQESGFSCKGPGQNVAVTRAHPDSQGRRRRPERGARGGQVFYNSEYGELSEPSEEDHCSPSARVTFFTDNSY

[7] = target: T3, Serine/threonine-protein kinase PLK4 (Homo sapiens, UniProt O00444); test: Inhibition of recombinant SAK
T3 sequence (O00444 whole entry): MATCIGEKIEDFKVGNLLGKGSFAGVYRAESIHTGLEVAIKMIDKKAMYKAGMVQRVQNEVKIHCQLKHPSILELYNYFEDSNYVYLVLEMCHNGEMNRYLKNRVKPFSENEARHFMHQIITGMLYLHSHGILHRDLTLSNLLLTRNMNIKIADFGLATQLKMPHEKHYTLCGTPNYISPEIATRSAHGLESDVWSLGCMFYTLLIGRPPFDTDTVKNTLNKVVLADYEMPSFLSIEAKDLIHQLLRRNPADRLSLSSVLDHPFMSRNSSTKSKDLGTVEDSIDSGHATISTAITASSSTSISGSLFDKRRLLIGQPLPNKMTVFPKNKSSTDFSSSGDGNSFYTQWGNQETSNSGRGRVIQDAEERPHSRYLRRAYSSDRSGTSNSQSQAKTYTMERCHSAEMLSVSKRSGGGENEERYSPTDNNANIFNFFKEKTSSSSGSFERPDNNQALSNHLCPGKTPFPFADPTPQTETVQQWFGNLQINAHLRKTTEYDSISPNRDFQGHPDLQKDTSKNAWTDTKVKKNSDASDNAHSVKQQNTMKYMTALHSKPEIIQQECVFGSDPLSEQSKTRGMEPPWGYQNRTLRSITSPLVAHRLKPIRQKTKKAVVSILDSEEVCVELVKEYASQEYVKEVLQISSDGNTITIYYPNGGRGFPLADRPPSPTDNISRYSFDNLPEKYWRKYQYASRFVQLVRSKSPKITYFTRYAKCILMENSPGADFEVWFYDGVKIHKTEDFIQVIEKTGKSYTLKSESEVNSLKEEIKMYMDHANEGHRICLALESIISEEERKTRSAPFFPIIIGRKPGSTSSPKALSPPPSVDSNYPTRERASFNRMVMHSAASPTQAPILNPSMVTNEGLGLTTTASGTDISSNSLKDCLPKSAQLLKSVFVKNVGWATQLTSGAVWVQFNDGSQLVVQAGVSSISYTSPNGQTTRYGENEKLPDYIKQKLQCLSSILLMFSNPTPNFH

[8] = target: Cyclin-dependent kinase 4/cyclin D1 (Homo sapiens, UniProt P11802); test: Inhibition of recombinant CDK4/CycD1; summary of the method: as §1
Sequence of Cyclin-dependent kinase 4/cyclin D1 (P11802 whole entry): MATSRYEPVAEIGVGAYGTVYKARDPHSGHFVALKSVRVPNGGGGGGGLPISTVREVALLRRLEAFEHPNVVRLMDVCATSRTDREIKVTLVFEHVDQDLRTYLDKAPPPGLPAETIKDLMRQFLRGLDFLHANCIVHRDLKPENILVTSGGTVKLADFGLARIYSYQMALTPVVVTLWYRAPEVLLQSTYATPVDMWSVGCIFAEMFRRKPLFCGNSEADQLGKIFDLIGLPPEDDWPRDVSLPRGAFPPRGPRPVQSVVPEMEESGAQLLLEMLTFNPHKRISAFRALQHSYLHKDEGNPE
Sequence of Cyclin-dependent kinase 4/cyclin D1 (P24385 whole entry, further chain): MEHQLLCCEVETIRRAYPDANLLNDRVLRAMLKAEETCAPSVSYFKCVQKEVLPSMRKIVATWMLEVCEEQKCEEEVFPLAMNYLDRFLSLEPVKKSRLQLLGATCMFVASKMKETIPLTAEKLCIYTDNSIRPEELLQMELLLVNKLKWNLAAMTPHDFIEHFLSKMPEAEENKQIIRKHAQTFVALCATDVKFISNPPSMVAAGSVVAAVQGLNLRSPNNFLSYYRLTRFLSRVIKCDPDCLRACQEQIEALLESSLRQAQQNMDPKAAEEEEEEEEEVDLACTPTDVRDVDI

Sequence of Angiopoietin-1 receptor (Q02763 whole entry): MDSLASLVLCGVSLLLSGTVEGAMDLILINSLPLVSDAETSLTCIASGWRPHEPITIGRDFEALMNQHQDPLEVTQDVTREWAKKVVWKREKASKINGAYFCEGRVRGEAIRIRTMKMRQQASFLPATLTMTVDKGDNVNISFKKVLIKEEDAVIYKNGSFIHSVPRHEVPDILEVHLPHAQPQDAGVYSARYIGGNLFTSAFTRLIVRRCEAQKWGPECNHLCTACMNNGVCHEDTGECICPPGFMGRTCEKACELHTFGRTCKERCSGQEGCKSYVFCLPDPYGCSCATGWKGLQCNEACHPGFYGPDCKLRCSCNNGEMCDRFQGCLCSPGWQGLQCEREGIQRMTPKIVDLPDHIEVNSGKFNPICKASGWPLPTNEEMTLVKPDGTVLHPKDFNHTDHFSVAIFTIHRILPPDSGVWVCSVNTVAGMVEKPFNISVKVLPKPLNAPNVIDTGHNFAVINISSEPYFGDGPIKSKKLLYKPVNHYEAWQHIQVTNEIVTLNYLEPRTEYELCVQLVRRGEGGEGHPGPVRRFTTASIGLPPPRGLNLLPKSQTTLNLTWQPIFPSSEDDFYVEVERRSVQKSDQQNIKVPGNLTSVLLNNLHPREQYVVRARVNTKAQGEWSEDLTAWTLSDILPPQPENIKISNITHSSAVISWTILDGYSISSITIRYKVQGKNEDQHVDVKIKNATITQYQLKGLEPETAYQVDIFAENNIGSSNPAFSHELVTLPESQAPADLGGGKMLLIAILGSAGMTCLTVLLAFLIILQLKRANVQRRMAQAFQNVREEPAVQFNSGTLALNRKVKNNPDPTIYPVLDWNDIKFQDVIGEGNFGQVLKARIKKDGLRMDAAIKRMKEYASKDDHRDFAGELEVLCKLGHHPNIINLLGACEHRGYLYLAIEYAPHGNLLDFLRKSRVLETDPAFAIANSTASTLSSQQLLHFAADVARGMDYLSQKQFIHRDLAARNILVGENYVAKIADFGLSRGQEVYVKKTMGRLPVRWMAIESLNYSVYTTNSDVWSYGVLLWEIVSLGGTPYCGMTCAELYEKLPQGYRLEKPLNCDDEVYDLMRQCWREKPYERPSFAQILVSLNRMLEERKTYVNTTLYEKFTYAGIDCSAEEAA

Compound	IC50 (Angiopoietin-1 receptor; read-out: IC50 (converted)) [µM]	IC50 (Aurora kinase A)	IC50 ([2]; read-out: IC50 (converted)) [µM]	IC50 [3]	IC50 [4]	IC50 (Ephrin type-B receptor 4; read-out: IC50 (converted)) [µM]	IC50 [5] [×10⁻⁵ g/ml]	IC50 ([6]; read-out: IC50 (converted)) [µM]	IC50 [7]	IC50 [8] [µM]	IC50 (Aurora kinase A; read-out: IC50 (converted)) [µM]	IC50 [1] [×10⁻⁵ g/ml]	IC50 ([3]; read-out: IC50 (converted)) [µM]	IC50 ([4]; read-out: IC50 (converted)) [µM]	IC50 [6]	IC50 ([7]; read-out: IC50 (converted)) [µM]	IC50 [2]	IC50 (Angiopoietin-1 receptor) [×10⁻⁵ g/ml]	IC50 (Ephrin type-B receptor 4) [×10⁻⁵ g/ml]	further results
Cc1cc(O)cc2oc(=O)c3c(O)cc(OS(=O)(=O)O)cc3c12	20.1	3.9 ×10⁻⁷ g/ml	14.5	7.4 ×10⁻⁷ g/ml	7 ×10⁻⁷ g/ml	9.16	> 1	5.03	3.8 ×10⁻⁷ g/ml	7.98	–	–	–	–	–	–	–	–	–	IC50 ([1]; read-out: IC50 (converted)): 5.91 µM
COc1cc(O)c2c(=O)oc3cc(O)cc(C)c3c2c1	12.9	–	6.24	–	–	5.14	–	–	–	7.71	18.4	> 1	17.6	4.04	9.6 ×10⁻⁷ g/ml	9.18	–	–	–	IC50 ([5]; read-out: IC50 (converted)): 29 µM
Cc1cc(O)c(O)cc1-c1cc(O)cc(O)c1C(=O)O	13.8	–	8.69	–	–	21.4	> 1	24.6	–	15.9	9.77	> 1	26.8	13.8	–	6.15	–	–	–	–
COc1cc(O)c2c(=O)oc3c(O)c(O)cc(C)c3c2c1	4.86	–	–	–	6.4 ×10⁻⁷ g/ml	7.29	–	–	8.3 ×10⁻⁷ g/ml	5.9	5.2	> 1	5.2	–	3.9 ×10⁻⁷ g/ml	–	9.1 ×10⁻⁷ g/ml	–	–	IC50 ([5]; read-out: IC50 (converted)): 18.4 µM
COc1cc(O)c(C(=O)O)c(-c2cc(O)c(O)cc2C)c1 [ALTENUSIN]	33.8	–	16.9	–	–	32.4	> 1	–	–	15.5	6.2	> 1	11.4	17.2	> 1 ×10⁻⁵ g/ml	11	–	–	–	–
COc1cc(O)c2c(c1)-c1cc(O)c(O)cc1COC2=O [ALTERLACTONE]	–	> 1 ×10⁻⁵ g/ml	–	> 1 ×10⁻⁵ g/ml	> 1 ×10⁻⁵ g/ml	–	> 1	–	> 1 ×10⁻⁵ g/ml	–	–	> 1	–	–	> 1 ×10⁻⁵ g/ml	–	> 1 ×10⁻⁵ g/ml	> 1	> 1	–
COc1cc(O)c(C(=O)O)c(C2=C(C)C[C@@H](O)C2=O)c1 [ALTERNARIENONIC ACID]	–	–	12.9	–	–	–	> 1	13.3	–	–	15.8	> 1	32.3	18.3	–	8.98	–	> 1	> 1	–
Cc1cc(O)cc2oc(=O)c3c(O)cc(O)cc3c12 [ALTERNARIOL]	27.1	7.3 ×10⁻⁷ g/ml	13.2	–	9.2 ×10⁻⁷ g/ml	–	> 1	5.03	9.6 ×10⁻⁷ g/ml	9.29	–	–	6.2	–	–	–	–	–	> 1	IC50 ([1]; read-out: IC50 (converted)): 7.75 µM
O=C1C[C@H](O)[C@@H]2c3c(ccc(O)c31)-c1ccc(O)c3c1[C@@]2(O)CCC3=O [ALTERTOXIN I]	25	–	4.82	–	–	25.3	> 1	7.95	–	18.2	4.82	> 1	19	3.97	–	4.82	–	–	–	–
COc1cc(O)c2c(c1)C1(OC2=O)C(C)=CC(=O)C1O (configuration not stated) [TALAROFLAVONE]	–	> 1 ×10⁻⁵ g/ml	–	> 1 ×10⁻⁵ g/ml	> 1 ×10⁻⁵ g/ml	–	> 1	–	> 1 ×10⁻⁵ g/ml	–	–	> 1	–	–	> 1 ×10⁻⁵ g/ml	–	> 1 ×10⁻⁵ g/ml	> 1	> 1	–
